Bioassay records: PubChem BioAssay, several laboratories
T cell modulator = modulates CD8 T cell binding to vesicles; 2C CD8+ T cell-vesicle binding, flow cytometry; active compounds read low; response (vesicle binding), % at 7 µM; 0.068% of 330,000 active;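 active means response, share of CD8 T cells binding vesicles, and their 90th percentile fluorescence all below set limits, cut at about 80% in these data, passing the limit was not always enough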;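 further: values below 100% mean blocked vesicle binding to the CD8+ T cells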
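incubation = binding step 1.5 h, 37 °C, antibody labelling 20 min, ice | test system = 2C mouse CD8+ T cells | read-out basis = percent CD8+ FL2 mean versus row control | controls = Peptide-free naked vesicles (low) and QL9 vesicles with 0.7% DMSO vehicle (high) | detection = flow cytometry of vesicle-bound cells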
Myeloid diff 2 = compounds promoting myeloid differentiation | ER-HoxA9 myeloid progenitors, lysozyme-GFP differentiation, flow cytometry | calls only at 10 µM | 1% of 360,000 active;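 active means normalized GFP-positive differentiation at or above the plate's own cutoff, the solvent-only control mean plus 3 SD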;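 further: cells exposed to compound for four days before flow analysis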
DSG3 Ab inh = blocks pemphigus antibody binding to human desmoglein-3; P32926; DSG3-coupled beads, scFv-anti-DSG3-GFP binding, flow cytometry; active compounds read low; binding (percent of control), % at 10 µM; 0.48% of 310,000 active;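 active means binding more than 3 SD below its plate's average and above zero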;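 further: hits lower antibody fragment binding to DSG3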
Vif imaging = HIV Vif inhibition; HEK293T cells, Vif self-association by quenched fluorescence, imaging, 24 h; inhibition, % at 7.49 µM; 0.35% of 340,000 active; in the data active means inhibition above about 50%, passing the limit was not always enough
* hit, by the source's call; i = inactive; u = inconclusive; x = no result shown; + = active, no number; ! = a repeat was not active. A selection: hits, their analogues and other compounds. The true share with any hit is near 1.7%.

SMILES	T cell modulator	Myeloid diff 2	DSG3 Ab inh	Vif imaging
Cc1nc(NCc2ccco2)c2c(C)c(C)sc2n1	104.7	u	97.1	-4.8
CCOC(=O)N1CCC(N2CCN(S(=O)(=O)c3ccc(C)cc3)CC2)CC1	683.1	i	98.2	0.2
O=C(CCCNC(=O)c1ccc(Cl)cc1)Nc1ccc(F)c(S(=O)(=O)N2CCOCC2)c1	269.4	i	93.8	2.0
O=C(NCCN1C(=O)S/C(=C\c2ccc(Cl)c(Cl)c2)C1=O)c1cnccn1	275.4	i	88.4*	-1.5
COc1ccc(Nc2nc(Cl)c(C=O)s2)cc1	155.4	+	120.2	-2.4
CC(C(=O)c1ccc(Br)cc1)[n+]1cccc2ccccc21 (stereo unspecified)	166.5	+	293.3	10.4
Cc1ccc([C@@H]2C[C@H]3[C@@H](CN2S(=O)(=O)c2ccc(Cl)cc2)C(=O)C[C@@H](c2ccccc2)N3S(=O)(=O)c2ccc(C)cc2)cc1	x	i	101.2	0.3
COc1cc2ccccc2cc1C(=O)Nc1ccc(Br)cn1	187.4	i	88.8*	8.9
COc1ccc(C(=O)Nc2ccccc2C(=O)N/N=C/c2ccccn2)cc1OC	507.4	+	98.9	-1.1
FC(F)(F)Oc1ccc(Nc2nc(N3CCOCC3)nc(N3CCOCC3)n2)cc1	355.9	i	98.2	2.1
CCCCCCCCN1C(=O)[C@H](CC(=O)NCc2ccc(OC)c(OC)c2)C[C@@]2(C(=O)OC)CC(C)(C)CC=C12	x	i	x	x
CN1CCN(c2ccc(-c3ccc4ccccc4n3)cc2)CC1	x	+	53.9	6.1
CSc1nnc2c(n1)c(C)nn2-c1cccc(C)c1	671.7	i	86.2*	-17.1
CC1(C(=O)NCc2ccc(F)c(F)c2)Cc2c(-c3ccccc3)ccnc2O1 (stereo unspecified)	x	i	x	x
OCC[C@@H]1C[C@H](O)[C@@H](O)[C@]2(OCc3cc(C(F)(F)F)ccc32)O1	x	i	x	3.5
Cc1c(OCC(=O)N2CCC(C(=O)NCCCC(=O)O)CC2)ccc2c1oc(=O)c1ccccc12	440.4	i	102.3	2.2
COc1ccc(-c2nc(CCl)cs2)cc1	335.5	i	104.9	1.5
Cc1cc(C)nc(SCc2nnc(SCC(=O)Nc3nccs3)n2Cc2ccco2)n1	566.0	i	99.0	5.3
Cc1ccc(-c2cc(C(=O)Nc3ccc(S(=O)(=O)Nc4ncccn4)cc3)c3ccccc3n2)cc1	230.7	i	106.1	11.5
CCOc1cc(/C=N/NC(=O)c2cccnc2)ccc1OCC(N)=O	271.2	i	107.3	-3.9
CCCCn1c(SCC(=O)c2ccc(O)cc2O)nc2cc(S(N)(=O)=O)ccc21	264.1	i	117.2	19.3
CCOc1ccc2cc(/C=C/C(=O)c3ccco3)c(Cl)nc2c1	325.0	+	108.0	u
Cc1ccccc1NC(=O)COC(=O)CCC(=O)c1cccs1	x	i	97.8	5.4
CCCC(=O)N1CCC1(C)C(=O)Nc1ccc(C)c(C)c1 (stereo unspecified)	x	i	x	7.6
COc1ccc(NC(=O)CSc2nc(O)cc(=O)n2-c2ccc(OC)cc2)cc1	329.3	+	x	14.0
SMILES	T cell modulator	Myeloid diff 2	DSG3 Ab inh	Vif imaging
COc1ccc(S(=O)(=O)N[C@H]2CC[C@H](CCNC(=O)c3ccccc3F)O[C@@H]2CO)cc1	x	i	x	x
Cc1ccc(NC(=O)COC(=O)CCC(=O)c2cccs2)c(C)c1	324.9	+	91.2*	0.6
Cc1cc(OCCCCN2C(=O)NC(C)(C)C2=O)cc(C)c1Cl	348.3	i	105.2	0.9
CCn1c(/C=C/c2c(C)[nH]c3ccccc23)nc2ccccc2c1=O	233.3	+	109.8	2.1
Cc1ccc(C(=O)NCCN2CCOCC2)c(Cl)c1	486.7	+	206.9	7.1
CC(NC(=O)C1CCN(S(=O)(=O)c2cccc3cccnc23)CC1)c1ccccc1 (stereo unspecified)	492.2	+	94.1	-2.2
NCCCC[C@H](N[C@@H](CCc1ccccc1)C(=O)O)C(=O)N1CCC[C@H]1C(=O)O	i	i	95.0	78.6*!
CCCCN1C[C@H](CO)Oc2cccc(F)c2S1(=O)=O	x	i	107.0	4.9
